Test results reported in publication PMC9007039 (Journal of medicinal chemistry, 2021).

Molecular target: GPC3 (Homo sapiens, UniProt P51654)
Type: cell-based
Conditions: Hep3B cells, 5 µM peptide, confocal microscopy
Outline: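 Hep3B cells were seeded at ~70% confluence in EMEM with 10% FBS and no antibiotics. They were transfected with 5 nmol of each of three GPC3 siRNAs or a negative-control siRNA using a lipofection reagent. Knockdown was confirmed by anti-GPC3 Western blot with GAPDH as loading control. Cells were methanol-fixed and stained with 5 µM IRDye800-labelled peptide for 5 min at RT, plus anti-GPC3 and AF488 secondary. Intensities were quantified from confocal images.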

Sequence of GPC3 (P51654 25-580): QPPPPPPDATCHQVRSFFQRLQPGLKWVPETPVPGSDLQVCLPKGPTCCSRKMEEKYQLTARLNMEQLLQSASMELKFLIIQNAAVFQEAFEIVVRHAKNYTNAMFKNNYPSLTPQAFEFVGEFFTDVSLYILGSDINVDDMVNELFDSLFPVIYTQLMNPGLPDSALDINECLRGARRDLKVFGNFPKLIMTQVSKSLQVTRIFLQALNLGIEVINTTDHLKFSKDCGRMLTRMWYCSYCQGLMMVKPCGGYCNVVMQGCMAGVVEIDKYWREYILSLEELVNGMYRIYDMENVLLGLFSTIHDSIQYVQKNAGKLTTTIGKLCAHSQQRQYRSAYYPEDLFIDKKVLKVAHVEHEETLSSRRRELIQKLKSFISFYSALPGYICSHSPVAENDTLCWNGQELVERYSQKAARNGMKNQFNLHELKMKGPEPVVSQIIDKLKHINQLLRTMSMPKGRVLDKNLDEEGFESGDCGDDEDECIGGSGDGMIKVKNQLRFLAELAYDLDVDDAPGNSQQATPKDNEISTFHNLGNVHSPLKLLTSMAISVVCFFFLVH

difference in fluorescence intensity siCL versus siGPC3 cells, all 3 siRNAs: non-significant difference
Sequence: FEAEHNLALQTL [FEA*-IRDye800]
